This note sets out measurements from ChEMBL document CHEMBL3046018, “Design, syntheses and 3D-QSAR studies of novel N-phenyl pyrrolidin-2-ones and N-phenyl-1H-pyrrol-2-ones as protoporphyrinogen oxidase inhibitors” (Bioorg Med Chem, 2010).

Some results are limits rather than exact numbers.

In one assay the test system is Setaria viridis. Nature of the assay: Herbicidal activity against Setaria viridis assessed as growth inhibition at 150 g ai/ha using post-emergence protocol under greenhouse conditions measured 15 days after compound treatment. It is filed as functional. The following applies: 360 h, read-out: GI. The method in brief: (§1)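 Grass weeds were grown in pots in the greenhouse and sprayed post-emergence at the 1-leaf stage. The spray was formulation concentrate diluted in water. Soil was clay, pH 6.5, 1.6% organic matter, 37.3% clay particles, CEC 12.1 mol/kg. The g.ai/ha rate was active ingredient over pot surface area. Controls were untreated and DMF-treated seedlings.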

Another assay has as its system Amaranthus retroflexus. As to the kind of experiment: Herbicidal activity against Amaranthus retroflexus assessed as growth inhibition at 150 g ai/ha using post-emergence protocol under greenhouse conditions measured 15 days after compound treatment. The format is functional. As to conditions: 360 h, read-out: GI. The procedure, abridged: (§2)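 Post-emergence greenhouse spray on pot-grown broadleaf weeds at the 2-leaf stage. Formulation concentrates were diluted with water. Soil was clay, pH 6.5, 1.6% organic matter, 37.3% clay particles, CEC 12.1 mol/kg. The rate was total active ingredient divided by pot surface area. Untreated seedlings and DMF-treated seedlings served as controls.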

For a further assay, the system named is Brassica juncea. As to the kind of experiment: Herbicidal activity against Brassica juncea assessed as growth inhibition at 150 g ai/ha using post-emergence protocol under greenhouse conditions measured 15 days after compound treatment. It is filed as functional. The following applies: 360 h, read-out: GI. The method in brief: as §2
A further assay deals with Echinochloa crus-galli. Nature of the assay: Herbicidal activity against Echinochloa crus-galli (barnyard grass) assessed as growth inhibition at 150 g ai/ha using post-emergence protocol under greenhouse conditions measured 15 days after compound treatment. The format is functional. The following applies: 360 h, read-out: GI. The method in brief: as §1
Another assay relates to Chenopodium album. Nature of the assay: Herbicidal activity against Chenopodium album assessed as growth inhibition at 150 g ai/ha using post-emergence protocol under greenhouse conditions measured 15 days after compound treatment. The following applies: 360 h, read-out: GI. It is filed as functional. The procedure, abridged: as §2
In a further assay the test system is Eclipta prostrata. Nature of the assay: Herbicidal activity against Eclipta prostrata assessed as growth inhibition at 150 g ai/ha using post-emergence protocol under greenhouse conditions measured 15 days after compound treatment. The format is functional. The following applies: 360 h, read-out: GI. The procedure, abridged: as §2
A further assay deals with Digitaria sanguinalis. Nature of the assay: Herbicidal activity against Digitaria sanguinalis (hairy crabgrass) assessed as growth inhibition at 150 g ai/ha using post-emergence protocol under greenhouse conditions measured 15 days after compound treatment. It is filed as functional. The following applies: 360 h, read-out: GI. The method in brief:
as §1

For assay [1], the target named is T1, Protoporphyrinogen oxidase (Homo sapiens, UniProt P50336).
T1 sequence (P50336 whole entry): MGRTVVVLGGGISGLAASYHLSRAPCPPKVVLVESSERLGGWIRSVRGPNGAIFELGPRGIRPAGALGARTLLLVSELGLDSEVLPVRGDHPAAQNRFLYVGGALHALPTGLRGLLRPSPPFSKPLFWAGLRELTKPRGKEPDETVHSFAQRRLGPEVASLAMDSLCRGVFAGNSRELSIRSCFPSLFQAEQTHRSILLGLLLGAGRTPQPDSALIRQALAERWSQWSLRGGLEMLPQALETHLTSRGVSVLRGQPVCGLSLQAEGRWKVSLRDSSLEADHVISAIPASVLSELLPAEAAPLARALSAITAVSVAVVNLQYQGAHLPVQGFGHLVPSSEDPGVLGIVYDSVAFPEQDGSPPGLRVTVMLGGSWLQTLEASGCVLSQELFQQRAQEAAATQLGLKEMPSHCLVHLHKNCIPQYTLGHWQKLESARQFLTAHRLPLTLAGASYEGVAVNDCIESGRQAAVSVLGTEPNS
As to the kind of experiment: Inhibition of Homo sapiens (human) protoporphyrinogen oxidase. As to conditions: read-out: Ki.

Turning to `CC(C)Oc1cc(N2C(=O)C3CCCCC3C2O)c(F)cc1Cl` (stereo unspecified), the inhibition of growth at 150 g/ha with Setaria viridis, with Amaranthus retroflexus, in the assay with Brassica juncea, in the assay on Echinochloa crus-galli, in the assay with Chenopodium album and with Eclipta prostrata was less than 50% in each case. The inhibition of growth at 150 g/ha in the assay with Digitaria sanguinalis is less than 50%. Besides, the Ki in assay [1] was determined as 47.4 µM.

Take `CCOc1cc(Cl)c([N+](=O)[O-])cc1N1C(=O)C2=C(CCCC2)C1O` (stereo unspecified): the inhibition of growth at 150 g/ha is less than 50% in the assay with Setaria viridis; more than 80% with Amaranthus retroflexus; less than 50% in the assay on Brassica juncea; less than 50% in the assay with Echinochloa crus-galli; 50% in the assay on Chenopodium album; 50% in the assay on Eclipta prostrata. Further, in the assay on Digitaria sanguinalis, the inhibition of growth at 150 g/ha was less than 50%. The Ki in assay [1] came to 359 µM.

With `Nc1cc(N2CC3=C(CCCC3)C2=O)ccc1Cl`, the inhibition of growth at 150 g/ha with Setaria viridis, in the assay with Amaranthus retroflexus, in the assay on Brassica juncea, in the assay with Echinochloa crus-galli, in the assay with Chenopodium album and in the assay on Eclipta prostrata was less than 50% each time. The inhibition of growth at 150 g/ha with Digitaria sanguinalis is less than 50%. Besides, in assay [1], the Ki was found to be 27.6 µM.

Regarding `COc1cc(N2C(=O)C3CCCCC3C2O)c(F)cc1Cl` (stereo unspecified), the inhibition of growth at 150 g/ha in the assay on Setaria viridis, with Amaranthus retroflexus, in the assay on Brassica juncea, in the assay on Echinochloa crus-galli, in the assay with Chenopodium album and in the assay on Eclipta prostrata was less than 50% throughout. Moreover, the inhibition of growth at 150 g/ha in the assay with Digitaria sanguinalis is less than 50%. In addition, in assay [1], the Ki stood at 131 µM.

As for `C=CCOC1C2=C(CCCC2)C(=O)N1c1cc(OCc2cccc(Cl)c2)c(Cl)cc1F` (stereo unspecified), the inhibition of growth at 150 g/ha is less than 50% with Setaria viridis; more than 80% in the assay on Amaranthus retroflexus; less than 50% in the assay with Brassica juncea; less than 50% in the assay on Echinochloa crus-galli; less than 50% in the assay with Chenopodium album; 50% in the assay on Eclipta prostrata. In the assay on Digitaria sanguinalis, the inhibition of growth at 150 g/ha turned out to be 50%. Further, the Ki in assay [1] was 66.6 µM.

As to `C=CCOc1cc(N2C(=O)C3=C(CCCC3)C2OCC=C)c(F)cc1Cl` (stereo unspecified), the inhibition of growth at 150 g/ha with Setaria viridis is more than 80%; in the assay with Amaranthus retroflexus it was 100%; with Brassica juncea, 100%; in the assay on Echinochloa crus-galli, 50%; with Chenopodium album, more than 80%; with Eclipta prostrata, more than 80%. In addition, the inhibition of growth at 150 g/ha with Digitaria sanguinalis was more than 80%. In assay [1], the inhibition constant Ki is 33.1 µM.

In the case of `CCOc1cc(N2CC3=C(CCCC3)C2=O)c(F)cc1Cl`, the inhibition of growth at 150 g/ha in the assay with Setaria viridis is more than 80%; with Amaranthus retroflexus, more than 80%; with Brassica juncea, 50%; in the assay with Echinochloa crus-galli, more than 80%; with Chenopodium album it was 100%; in the assay with Eclipta prostrata, 50%. Also, the inhibition of growth at 150 g/ha with Digitaria sanguinalis is more than 80%. Moreover, the Ki in assay [1] is 0.2 µM.

On to `C=CCOc1cc(N2C(=O)C3=C(CCCC3)C2O)c(Cl)cc1Cl` (stereo unspecified), for which the inhibition of growth at 150 g/ha was less than 50% with Setaria viridis; 50% in the assay with Amaranthus retroflexus; 50% with Brassica juncea; less than 50% in the assay on Echinochloa crus-galli; 50% with Chenopodium album; 50% with Eclipta prostrata. Also, the inhibition of growth at 150 g/ha in the assay with Digitaria sanguinalis was less than 50%. Further, in assay [1], the inhibitory constant (Ki) is 7.45 µM.

Regarding `CCOC(=O)C(C)Oc1cc(N2C(=O)C3CCCCC3C2O)c(F)cc1Cl` (stereo unspecified), the inhibition of growth at 150 g/ha with Setaria viridis, in the assay with Amaranthus retroflexus, in the assay with Brassica juncea, in the assay on Echinochloa crus-galli, with Chenopodium album and with Eclipta prostrata was less than 50% in each case. Moreover, the inhibition of growth at 150 g/ha in the assay with Digitaria sanguinalis is less than 50%. The inhibitory constant (Ki) in assay [1] was found to be 48.1 µM.

As for `CCOC(=O)COc1cc(N2C(=O)C3CCCCC3C2O)c(F)cc1Cl` (stereo unspecified), the inhibition of growth at 150 g/ha in the assay on Setaria viridis, with Amaranthus retroflexus, in the assay on Brassica juncea, with Echinochloa crus-galli, in the assay on Chenopodium album and in the assay on Eclipta prostrata was less than 50% in each case. Also, in the assay with Digitaria sanguinalis, the inhibition of growth at 150 g/ha is less than 50%. The Ki in assay [1] amounted to 124 µM.

Consider `C=CCOc1cc(N2C(=O)C3=C(CCCC3)C2O)c(F)cc1Cl` (stereo unspecified), for which the inhibition of growth at 150 g/ha in the assay on Setaria viridis is less than 50%; in the assay with Amaranthus retroflexus, more than 80%; in the assay on Brassica juncea, 50%; with Echinochloa crus-galli it was less than 50%; in the assay with Chenopodium album, more than 80%; with Eclipta prostrata, 50%. The inhibition of growth at 150 g/ha with Digitaria sanguinalis is less than 50%. Further, the Ki in assay [1] was determined as 1.03 µM.

With `CCCOc1cc(N2CC3=C(CCCC3)C2=O)c(F)cc1Cl`, the inhibition of growth at 150 g/ha in the assay with Setaria viridis was more than 80%; in the assay with Amaranthus retroflexus, more than 80%; in the assay on Brassica juncea, more than 80%; in the assay on Echinochloa crus-galli, more than 80%; in the assay with Chenopodium album, 100%; with Eclipta prostrata it was 100%. Also, the inhibition of growth at 150 g/ha in the assay on Digitaria sanguinalis is more than 80%. Moreover, the Ki in assay [1] is 0.095 µM.

By Ki is commonly meant a measure of affinity in units of concentration, obtained from inhibition or displacement.
